Laboratory results: ChEMBL document CHEMBL1137400, “Dopamine/serotonin receptor ligands. 13: Homologization of a benzindoloazecine-type dopamine receptor antagonist modulates the affinities for dopamine D(1)-D(5) receptors” (J Med Chem, 2006)
pKi: −log10 of the molar value. Activity calls are given as the source filed them. No cut-off for these calls is given here.

Key:
D(2) dopamine receptor [1] = molecular target: T1, D(2) dopamine receptor (Homo sapiens, UniProt P14416); test: Displacement of [3H]spiperone from human D2L dopamine receptor expressed in CHO cells; format: cell-based
T1 sequence (P14416 whole entry): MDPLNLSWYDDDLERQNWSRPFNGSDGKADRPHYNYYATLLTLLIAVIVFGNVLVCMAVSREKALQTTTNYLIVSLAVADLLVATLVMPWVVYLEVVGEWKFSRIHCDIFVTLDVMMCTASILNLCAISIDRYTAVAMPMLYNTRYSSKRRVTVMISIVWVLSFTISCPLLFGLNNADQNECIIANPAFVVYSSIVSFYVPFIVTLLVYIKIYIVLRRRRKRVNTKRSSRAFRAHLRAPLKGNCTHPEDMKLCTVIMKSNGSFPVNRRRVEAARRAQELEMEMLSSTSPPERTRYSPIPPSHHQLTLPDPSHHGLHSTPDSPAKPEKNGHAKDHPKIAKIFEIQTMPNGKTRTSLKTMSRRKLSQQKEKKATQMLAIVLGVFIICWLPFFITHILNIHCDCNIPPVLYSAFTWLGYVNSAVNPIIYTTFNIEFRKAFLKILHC
Method in brief: (§1)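 Human D2L or D3 receptors stably expressed in CHO cells; [3H]spiperone displacement in 96-well format. Incubation 90 min at 27 °C, ended by rapid filtration. IC50 was converted to Ki by Cheng-Prusoff. At least two independent experiments, each run in triplicate.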

D(1A) dopamine receptor [2] = molecular target: T2, D(1A) dopamine receptor (Homo sapiens, UniProt P21728); test: Displacement of [3H]SCH 23390 from human D1 dopamine receptor expressed in HEK293 cells; format: cell-based
T2 sequence (P21728 whole entry): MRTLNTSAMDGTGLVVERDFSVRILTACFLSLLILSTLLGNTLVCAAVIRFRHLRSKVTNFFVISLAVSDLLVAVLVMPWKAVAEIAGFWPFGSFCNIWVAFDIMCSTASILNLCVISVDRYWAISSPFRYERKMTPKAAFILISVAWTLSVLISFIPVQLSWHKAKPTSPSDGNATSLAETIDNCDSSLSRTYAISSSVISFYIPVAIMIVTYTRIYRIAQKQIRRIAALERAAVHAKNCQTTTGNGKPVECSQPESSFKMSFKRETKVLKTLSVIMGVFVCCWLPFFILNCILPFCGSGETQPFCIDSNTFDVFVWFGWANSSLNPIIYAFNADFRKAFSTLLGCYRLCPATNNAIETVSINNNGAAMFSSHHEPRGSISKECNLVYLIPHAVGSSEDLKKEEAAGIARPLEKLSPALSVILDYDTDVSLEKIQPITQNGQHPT
Method in brief: (§2)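 Human cloned receptors stably expressed: D1 in HEK293 cells with [3H]SCH 23390, and D4.4 in CHO cells with [3H]spiperone. Radioligand displacement was run in 96-well format, incubated 90 min at 27 °C and stopped by rapid filtration. At least two independent experiments, each in triplicate. Ki was calculated from IC50 by Cheng–Prusoff. "No activity" means under 70% displacement at 10^-5 M.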

D(3) dopamine receptor = D(3) dopamine receptor (Homo sapiens, UniProt P35462); test: Displacement of [3H]spiperone from human D3 receptor expressed in CHO cells; format: cell-based; method in brief: as §1
D(3) dopamine receptor, sequence (P35462 whole entry): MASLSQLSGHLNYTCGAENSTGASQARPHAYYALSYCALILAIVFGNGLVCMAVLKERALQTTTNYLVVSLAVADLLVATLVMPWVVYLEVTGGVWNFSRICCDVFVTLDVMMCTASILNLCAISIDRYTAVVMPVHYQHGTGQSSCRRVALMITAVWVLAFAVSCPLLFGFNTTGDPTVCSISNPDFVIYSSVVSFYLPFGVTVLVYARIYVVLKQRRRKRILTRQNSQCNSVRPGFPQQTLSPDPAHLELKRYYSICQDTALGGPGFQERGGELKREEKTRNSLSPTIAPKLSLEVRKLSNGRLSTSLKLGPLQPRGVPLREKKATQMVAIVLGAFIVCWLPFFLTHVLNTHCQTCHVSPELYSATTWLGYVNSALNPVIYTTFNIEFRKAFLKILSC

[3] = molecular target: T3, D(4) dopamine receptor (Homo sapiens) (UniProt P21917); test: (§3) Displacement of [3H]spiperone from human D4 dopamine receptor expressed in CHO cells; format: cell-based; method in brief: as §2
T3 sequence (whole entry): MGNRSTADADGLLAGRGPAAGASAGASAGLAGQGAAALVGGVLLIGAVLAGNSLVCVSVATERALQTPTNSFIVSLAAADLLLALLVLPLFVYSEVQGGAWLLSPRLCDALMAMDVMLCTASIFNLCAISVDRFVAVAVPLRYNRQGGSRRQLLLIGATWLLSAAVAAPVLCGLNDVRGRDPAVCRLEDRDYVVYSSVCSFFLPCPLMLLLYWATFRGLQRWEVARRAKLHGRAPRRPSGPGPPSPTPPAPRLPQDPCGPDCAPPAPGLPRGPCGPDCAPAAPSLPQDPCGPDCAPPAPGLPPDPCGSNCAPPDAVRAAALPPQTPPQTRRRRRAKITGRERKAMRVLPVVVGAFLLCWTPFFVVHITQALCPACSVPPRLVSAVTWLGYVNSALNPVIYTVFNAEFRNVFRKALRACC

D(1B) dopamine receptor [4] = molecular target: T4, D(1B) dopamine receptor (Homo sapiens, UniProt P21918); test: Displacement of [3H]SCH 23390 from human D5 dopamine receptor expressed in HEK293 cells; format: cell-based
T4 sequence (P21918 whole entry): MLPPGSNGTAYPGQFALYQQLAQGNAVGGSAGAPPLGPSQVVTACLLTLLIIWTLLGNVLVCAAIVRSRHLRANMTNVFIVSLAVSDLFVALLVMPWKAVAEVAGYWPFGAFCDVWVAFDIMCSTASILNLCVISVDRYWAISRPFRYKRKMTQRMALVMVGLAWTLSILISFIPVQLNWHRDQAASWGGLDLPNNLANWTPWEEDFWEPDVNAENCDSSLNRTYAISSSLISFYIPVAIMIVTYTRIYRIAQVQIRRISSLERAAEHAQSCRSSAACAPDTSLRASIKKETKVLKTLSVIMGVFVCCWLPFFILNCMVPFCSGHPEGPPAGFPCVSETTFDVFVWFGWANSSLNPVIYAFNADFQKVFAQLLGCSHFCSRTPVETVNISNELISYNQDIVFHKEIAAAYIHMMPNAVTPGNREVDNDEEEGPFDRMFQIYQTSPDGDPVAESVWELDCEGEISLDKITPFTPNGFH
Method in brief: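 Radioligand binding with [3H]SCH 23390 on human D5 stably expressed in HEK293 cells, in 96-well format. Incubation 90 min at 27 °C, stopped by rapid filtration. Ki was calculated from IC50 by Cheng-Prusoff. At least two independent experiments, each in triplicate.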

D(1A) dopamine receptor [5] = molecular target: T2, D(1A) dopamine receptor; test: Activity at human D1 dopamine receptor expressed in HEK293 cells by calcium fluorescence assay; format: functional, cell-based
Method in brief: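 Human D1 stably expressed in HEK293 cells. Intracellular Ca2+ was read by fluorescence. Compounds were first checked for any Ca2+ rise on their own, then tested for concentration-dependent suppression of the signal induced by the agonist SKF 38393. Ki was taken from the sigmoidal inhibition curve. Means of three experiments of six values each (±SEM), or of two experiments.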

D(2) dopamine receptor [6] = molecular target: T1, D(2) dopamine receptor; test: Activity at human D2L dopamine receptor expressed in HEK293 cells by calcium fluorescence assay; format: functional, cell-based
D(1B) dopamine receptor [7] = molecular target: T4, D(1B) dopamine receptor; test: Activity at human D5 dopamine receptor expressed in HEK293 cells by calcium fluorescence assay; format: functional, cell-based
D(4) dopamine receptor = molecular target: T5, D(4) dopamine receptor (Homo sapiens, UniProt P21917); test: as §3; format: cell-based; method in brief: as §2
T5 sequence (P21917 whole entry): T3 sequence (whole entry)

SMILES	Activity (D(2) dopamine receptor [1])	Activity (D(1A) dopamine receptor [2])	Activity (D(3) dopamine receptor)	Activity [3]	Activity (D(1B) dopamine receptor [4])	Activity (D(1A) dopamine receptor [5])	Activity (D(2) dopamine receptor [6])	Activity (D(1B) dopamine receptor [7])	pKi (D(3) dopamine receptor)	pKi (D(4) dopamine receptor)	pKi (D(2) dopamine receptor [1])	pKi (D(1A) dopamine receptor [2])	pKi (D(1B) dopamine receptor [4])	pKi (D(1A) dopamine receptor [5])	pKi (D(2) dopamine receptor [6])	pKi (D(1B) dopamine receptor [7])
c1ccc2c(c1)CCN1CCCc3c([nH]c4ccccc34)C21 (centres undefined)	inactive	inactive	inactive	inactive	inactive	inactive	inactive	inactive	–	–	–	–	–	–	–	–
CN1CCc2ccccc2Cc2[nH]c3ccccc3c2CC1	–	–	–	–	–	–	–	–	7.59	6.97	–	–	–	–	–	–
c1ccc2c(c1)CCCN1CCc3c([nH]c4ccccc34)C21 (centres undefined)	inactive	inactive	inactive	inactive	inactive	inactive	inactive	inactive	–	–	–	–	–	–	–	–
CN1CCCc2ccccc2Cc2[nH]c3ccccc3c2CC1	–	–	–	–	–	–	–	–	6.56	7.01	7.84	8.66	9.21	8.55	8.82	8.55
CN1CCCc2c([nH]c3ccccc23)Cc2ccccc2CC1	–	–	–	–	–	–	–	–	6.28	6.74	6.84	6.79	7.04	6.52	7.42	7.15
